“And” between values parts separate entries of the source, which are not always exact repeats. Equal values may be shown once.
Legend:
[1] = tested on: C26 murine colon carcinoma cells; experiment: In vitro cytotoxicity; assay type: cell-based
MIA PaCa-2 cells = experiment: In vitro cytotoxicity; assay type: cell-based, human; conditions: 72 h incubation, MTS, Dox equiv. concentration, n = 3 (Figure 2F)
Method in brief: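 MIA PaCa-2 cells grown in DMEM with 10% FBS and 2.5% horse serum, seeded at 5000 cells/well and left overnight. Exposed for 72 h, in triplicate, to 3-fold serial dilutions in medium, with cell-free wells for background correction. MTS added for 3 h at 37 °C, then A490 read. Viability relative to buffer-treated cells; IC50 as Dox equiv. by logistic nonlinear regression.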

[2] = mouse, iv
[3] = Intravenous pharmacokinetics in healthy BALB/c mice
C26 tumors = experiment: Tumor regression, syngeneic C26 colon carcinoma; assay type: in vivo, BALB/c mice; conditions: single i.v. dose
MIA PaCa-2 tumors = experiment: Tumor regression, MIA PaCa-2 pancreatic xenograft; assay type: in vivo, nude BALB/c mice; conditions: 20 mg Dox equiv. kg^−1 BW
[4] = cited from earlier work
[5] = tested on: advanced soft tissue sarcomas; conditions: cited from earlier work
STS = conditions: ref NCT01514188; cited from earlier work

COc1cccc2c1C(=O)c1c(O)c3c(c(O)c1C2=O)C[C@@](O)(C(=O)CO)C[C@@H]3O[C@H]1C[C@H](N)[C@H](O)[C@H](C)O1 [free Dox, doxorubicin]
IC50 ([1]; 72 h, in the absence of MSA and ABD, n = 3 (Figure 2H)): 230 nM
IC50 ([1]; 72 h, in the presence of ABD (0.5 × 10^−3 M in medium), n = 3 (Figure 2H)): 160 nM
IC50 ([1]; 72 h, in the presence of MSA (equimolar), n = 3 (Figure 2H)): 220 nM
IC50 ([1]; 72 h incubation, MTS, Dox equiv. concentration, n = 3 (Figure 2F)): 510 nM and 500 nM
Change of cytotoxicity in the presence of either MSA or ABD ([1]; C26 cells, 72 h): No difference was observed
IC50 (MIA PaCa-2 cells): 40 nM
In vivo elimination half-life [2]: on the order of minutes
Concentration in blood 15 min after i.v. injection, of the initial concentration ([3]; i.v. 5 mg per kg BW, 15 min): less than 2%

COc1cccc2c1C(=O)c1c(O)c3c(c(O)c1C2=O)C[C@@](O)(/C(CO)=N/NC(=O)CCCCCN1C(=O)C=CC1=O)C[C@@H]3O[C@H]1C[C@H](N)[C@H](O)[C@H](C)O1 [AlDox, Aldoxorubicin]
Mice that did not survive over the 100-day course of study (C26 tumors; 20 mg Dox equiv. kg^−1 BW): 89%
Tumor response at 20 mg Dox equiv. kg^−1 BW (C26 tumors; without recurrence of the primary tumor in any mice, 100 days): complete eradication of C26 tumors
Tumor recurrence in tumor-eradicated mice by day 50 (MIA PaCa-2 tumors): tumors recurred in all of the tumor-eradicated mice
Mice with complete tumor disappearance by day 15 (MIA PaCa-2 tumors; single i.v. dose): 50%
Concentration at which an acidic pH is required for solubility ([4]; aqueous solutions): ≥ 0.5 mg Dox equiv. mL^−1
Solubility at physiological pH ([4]; requires an acidic pH for solubility in aqueous solutions): poor solubility
Cardiotoxicity [5]: minimal cardiotoxicity
Progression-free survival compared to the standard of care regimen [5]: superior progression-free survival
Cardiotoxicity in the AlDox arm (STS): no evidence of cardiotoxicity
Overall survival, AlDox versus free Dox arms (STS): not considerably different
PFS in the AlDox arm (STS): superior PFS
Plasma concentration 15 min after i.v. injection, fold lower than ABD–Dox ([3]; i.v. 5 mg Dox equiv. per kg BW, 15 min): approximately 2 fold
Area under curve ([3]; i.v. 5 mg Dox equiv. per kg BW, plasma, two-compartment model, mean ± SD): 801.2 ± 23.7 × 10^−6 M h
